Test results: ChEMBL document CHEMBL4699498 (J Med Chem, 2020)
Active and inactive are the calls of the source. No cut-off for these calls is given here.

How the values were obtained:
[1] = system: MDA-MB-468; test: Antiproliferation activity against human MDA-MB-468 assessed as cell growth inhibition incubated for 7 days by CCK-8 assay; format: functional, cell-based; details: time 7.0 day
In short: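 Cells were sub-cultured at least twice and seeded for 24 h before dosing. Compounds came from 10 mM DMSO stocks, given as 10 points of 3-fold serial dilution starting at 10-20 μM. Incubation was about 7 days (Capan-1 13 days) at 37 °C, 5% CO2. Read-out was CCK-8 absorbance at 450 nm, as % growth versus DMSO wells (duplicate wells). IC50 was fitted by nonlinear regression; three independent experiments.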

[2] = biological target: T1, Protein cereblon/Poly [ADP-ribose] polymerase 1 (Homo sapiens, UniProt P09874+Q96SW2); test: Protac activity at CRBN/PARP1 in human MDA-MB-436 cells assessed as induction of PARP1 degradation at 10 nM incubated for 24 hrs by Western blot analysis relative to control; format: cell-based
In short: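 MDA-MB-436 cells (RPMI-1640, 10% FBS) seeded 24 h, then exposed to compound at 1, 10, 100 and 1000 nM for 24 h. Lysates in RIPA with protease inhibitors, 20-30 µg protein by SDS-PAGE, PARP1 immunoblot with β-tubulin loading control; PARP1/β-tubulin ratio normalized to DMSO control set at 100.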
Target sequence in this assay (P09874 2-1014 limits assumed): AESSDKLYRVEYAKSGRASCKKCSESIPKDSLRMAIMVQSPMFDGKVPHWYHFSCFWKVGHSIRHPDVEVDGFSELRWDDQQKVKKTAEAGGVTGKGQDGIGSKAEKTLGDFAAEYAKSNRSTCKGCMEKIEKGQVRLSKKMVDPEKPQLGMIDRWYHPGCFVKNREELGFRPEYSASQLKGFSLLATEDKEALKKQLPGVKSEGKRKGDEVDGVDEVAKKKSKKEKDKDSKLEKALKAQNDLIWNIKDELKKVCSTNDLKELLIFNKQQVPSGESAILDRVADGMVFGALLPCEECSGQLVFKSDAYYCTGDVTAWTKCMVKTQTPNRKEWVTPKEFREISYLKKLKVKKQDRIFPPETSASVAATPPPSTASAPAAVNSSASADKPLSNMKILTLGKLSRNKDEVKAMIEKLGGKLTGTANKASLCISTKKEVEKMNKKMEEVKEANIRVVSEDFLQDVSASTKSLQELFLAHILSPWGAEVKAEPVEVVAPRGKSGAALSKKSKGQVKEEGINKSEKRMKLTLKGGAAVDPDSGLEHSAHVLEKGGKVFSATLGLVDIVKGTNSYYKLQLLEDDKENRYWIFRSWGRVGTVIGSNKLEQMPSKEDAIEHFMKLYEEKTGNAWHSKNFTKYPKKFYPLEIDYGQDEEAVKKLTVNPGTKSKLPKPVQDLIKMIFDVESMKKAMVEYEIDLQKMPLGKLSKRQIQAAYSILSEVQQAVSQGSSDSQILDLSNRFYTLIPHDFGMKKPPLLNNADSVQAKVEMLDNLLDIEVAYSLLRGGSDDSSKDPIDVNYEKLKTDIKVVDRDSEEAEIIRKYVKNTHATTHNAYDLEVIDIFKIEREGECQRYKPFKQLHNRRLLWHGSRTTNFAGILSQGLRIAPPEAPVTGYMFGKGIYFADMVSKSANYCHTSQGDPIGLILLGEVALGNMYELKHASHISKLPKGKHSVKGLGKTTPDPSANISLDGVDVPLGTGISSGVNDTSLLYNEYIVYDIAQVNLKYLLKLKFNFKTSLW
Target sequence in this assay (Q96SW2 whole entry partner): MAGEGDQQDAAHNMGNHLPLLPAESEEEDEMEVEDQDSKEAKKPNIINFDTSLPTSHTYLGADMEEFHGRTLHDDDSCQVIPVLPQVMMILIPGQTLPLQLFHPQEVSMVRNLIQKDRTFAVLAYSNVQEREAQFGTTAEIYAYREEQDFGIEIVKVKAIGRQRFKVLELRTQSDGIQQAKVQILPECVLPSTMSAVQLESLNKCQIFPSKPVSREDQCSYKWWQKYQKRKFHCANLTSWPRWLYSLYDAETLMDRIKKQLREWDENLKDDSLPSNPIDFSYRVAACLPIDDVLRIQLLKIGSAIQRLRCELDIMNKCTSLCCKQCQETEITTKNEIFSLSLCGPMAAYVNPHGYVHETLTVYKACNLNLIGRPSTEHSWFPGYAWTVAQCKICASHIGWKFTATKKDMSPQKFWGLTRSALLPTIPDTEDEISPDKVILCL

[3] = biological target: T1, Protein cereblon/Poly [ADP-ribose] polymerase 1; test: Protac activity at CRBN/PARP1 in human SW-620 cells assessed as induction of PARP1 degradation at 30 nM incubated for 24 hrs in presence of proteasome inhibitor MG132 by Western blot analysis; format: cell-based
Target sequence in this assay (P09874 2-1014 limits assumed): as the sequence (P09874 2-1014 limits assumed) above
Target sequence in this assay (Q96SW2 whole entry partner): as the sequence (Q96SW2 whole entry partner) above

[4] = Plasma concentration in ICR mouse at 25 mg/kg, ip at 1 hr postinjection by LC-tandem mass spectrometry analysis; format: ADME, organism-based
In short: (§1)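 Female ICR mice (20-23 g, 6-7 weeks old, n = 3) received a single 25 mg/kg intraperitoneal dose formulated in 5% DMSO/15% Solutol HS15/80% D5W. Plasma was sampled at 0.5, 1, 2, 4, 6, 8 and 24 h and protein-precipitated with methanol. Compound was quantified by LC-MS/MS against a standard curve.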

[5] = Cmax in ICR mouse at 25 mg/kg, ip by LC-tandem mass spectrometry analysis; format: ADME, organism-based; design: route intraperitoneal, dose 25 mg/kg; details: in vivo; in short: as §1
[6] = biological target: T1, Protein cereblon/Poly [ADP-ribose] polymerase 1; test: Protac activity at CRBN/PARP1 in human MDA-MB-436 cells assessed as induction of PARP1 degradation at 30 nM incubated for 24 hrs in presence of 0.1 to 1 uM PARP1 inhibitor olaparib by Western blot analysis
Target sequence in this assay (P09874 2-1014 limits assumed): as the sequence (P09874 2-1014 limits assumed) above
Target sequence in this assay (Q96SW2 whole entry partner): as the sequence (Q96SW2 whole entry partner) above

[7] = biological target: T1, Protein cereblon/Poly [ADP-ribose] polymerase 1; test: Protac activity at CRBN/PARP1 in human SW-620 cells assessed as induction of PARP1 degradation at 30 nM incubated for 24 hrs in presence of 0.1 to 1 uM PARP1 inhibitor olaparib by Western blot analysis; format: cell-based
Target sequence in this assay (P09874 2-1014 limits assumed): as the sequence (P09874 2-1014 limits assumed) above
Target sequence in this assay (Q96SW2 whole entry partner): as the sequence (Q96SW2 whole entry partner) above

[8] = Cytotoxicity against […] H9c2 cells assessed as reduction in cell viability incubated for 120 hrs by CCK-8 assay; format: cell-based; details: h9c2, 120 h
[9] = biological target: T1, Protein cereblon/Poly [ADP-ribose] polymerase 1; test: Protac activity at CRBN/PARP1 in human SW-620 cells assessed as induction of PARP1 degradation at 10 nM incubated for 24 hrs by Western blot analysis relative to control; format: cell-based
Target sequence in this assay (P09874 2-1014 limits assumed): as the sequence (P09874 2-1014 limits assumed) above
Target sequence in this assay (Q96SW2 whole entry partner): as the sequence (Q96SW2 whole entry partner) above

[10] = biological target: T1, Protein cereblon/Poly [ADP-ribose] polymerase 1; test: Protac activity at CRBN/PARP1 in human LNCaP cells assessed as induction of PARP1 degradation measured after 24 hrs by Western blot analysis; format: cell-based
In short: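 Concentration-response over a wide range, 24 h exposure; PARP1 quantified by western blot and normalized to β-tubulin density; DC50 derived from two biologically independent experiments.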
Target sequence in this assay (P09874 whole entry): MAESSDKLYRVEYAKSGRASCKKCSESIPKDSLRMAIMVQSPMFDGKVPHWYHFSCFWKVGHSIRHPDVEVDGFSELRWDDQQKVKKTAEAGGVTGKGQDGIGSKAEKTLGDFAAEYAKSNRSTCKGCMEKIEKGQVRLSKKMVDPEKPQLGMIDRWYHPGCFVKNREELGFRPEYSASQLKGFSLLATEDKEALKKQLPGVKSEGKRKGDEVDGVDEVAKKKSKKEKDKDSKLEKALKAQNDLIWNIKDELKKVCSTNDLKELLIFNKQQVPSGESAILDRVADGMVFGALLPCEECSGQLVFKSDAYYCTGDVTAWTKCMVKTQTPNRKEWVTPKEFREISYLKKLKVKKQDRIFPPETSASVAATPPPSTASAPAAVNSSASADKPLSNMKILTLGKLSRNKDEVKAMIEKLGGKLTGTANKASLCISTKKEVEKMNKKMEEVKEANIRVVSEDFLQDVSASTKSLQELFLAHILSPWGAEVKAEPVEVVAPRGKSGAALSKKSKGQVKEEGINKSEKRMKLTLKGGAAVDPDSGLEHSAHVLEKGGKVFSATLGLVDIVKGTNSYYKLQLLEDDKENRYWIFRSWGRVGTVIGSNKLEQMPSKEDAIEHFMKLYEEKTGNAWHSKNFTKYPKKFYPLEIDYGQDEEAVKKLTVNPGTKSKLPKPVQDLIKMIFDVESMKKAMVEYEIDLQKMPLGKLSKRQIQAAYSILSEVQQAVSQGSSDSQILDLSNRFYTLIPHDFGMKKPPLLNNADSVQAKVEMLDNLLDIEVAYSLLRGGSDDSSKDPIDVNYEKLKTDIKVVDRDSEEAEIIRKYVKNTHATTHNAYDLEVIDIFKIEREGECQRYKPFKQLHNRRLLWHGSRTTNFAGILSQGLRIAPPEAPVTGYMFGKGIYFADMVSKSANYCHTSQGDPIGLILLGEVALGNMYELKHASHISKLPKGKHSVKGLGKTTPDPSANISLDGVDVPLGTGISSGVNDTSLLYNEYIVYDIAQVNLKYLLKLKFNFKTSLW
Target sequence in this assay (Q96SW2 whole entry): as the sequence (Q96SW2 whole entry partner) above

[11] = Half-life in ICR mouse at 25 mg/kg, ip by LC-tandem mass spectrometry analysis; format: ADME, organism-based; details: in vivo; in short: as §1
[12] = biological target: T1, Protein cereblon/Poly [ADP-ribose] polymerase 1; test: Protac activity at CRBN/PARP1 in human MDA-MB-436 cells assessed as induction of PARP1 degradation at 30 nM measured within 1 hr by Western blot analysis; format: cell-based; details: time hrs <=1
In short: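 Time course at 30 nM in MDA-MB-436 or SW620 cells; PARP1 immunoblotted at successive time points, β-tubulin as loading control.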
Target sequence in this assay (P09874 2-1014 limits assumed): as the sequence (P09874 2-1014 limits assumed) above
Target sequence in this assay (Q96SW2 whole entry partner): as the sequence (Q96SW2 whole entry partner) above

[13] = Acute toxicity in Balb/c mouse xenografted with SW-620 cells assessed as mean weight loss at 10 mg/kg, ip qd administered for 5 days in presence of TMZ measured on day 9 relative to control; format: organism-based; details: in vivo, 216 h, time 9 day
In short: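 Male BALB/c nude mice carried SW620 xenografts (6×10^6 cells s.c.), randomized at ~150 mm³ (6 per group). TMZ 50 mg/kg was given orally once daily on days 0-4, 45 min after the partner drug. Partners were 5 or 10 mg/kg intraperitoneally or 10 mg/kg by oral gavage, daily for 5 days. Vehicle was 5% DMSO/20% PEG400/10% Cremophor EL/65% saline. Tumor volume and body weight were recorded 2-3 times weekly.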

[14] = system: CAPAN-1; test: Potentiation of cisplatin induced antitumor activity against CAPAN-1 cells xenografted in Balb/c mouse administered intraperitoneally once daily for 5 days; format: functional; details: dose mg/kg 25-50, time 5.0 day
In short: (§2)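 Male BALB/c nude mice carried Capan-1 xenografts (5×10^6 cells s.c.), randomized at ~150 mm³ (6 per group). Treatment was 25 or 50 mg/kg intraperitoneally or 100 mg/kg by oral gavage, once daily on days 0-4. Cisplatin 6 mg/kg in saline was given intraperitoneally on day 2, 45 min after the partner drug. Tumor volume and body weight were measured 2-3 times weekly.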

[15] = Acute toxicity in Balb/c mouse xenografted with CAPAN-1 cells assessed as mean weight loss at 25 mg/kg, ip qd administered for 5 days in presence of cisplatin measured on day 10 relative to control; format: organism-based; details: in vivo, 120 h, time 5 day; in short: as §2
[16] = Plasma concentration in ICR mouse at 25 mg/kg, ip at 24 hrs postinjection by LC-tandem mass spectrometry analysis; format: ADME, organism-based; in short: as §1
[17] = biological target: T1, Protein cereblon/Poly [ADP-ribose] polymerase 1; test: Protac activity at CRBN/PARP1 in human MDA-MB-436 cells assessed as induction of PARP1 degradation at 30 nM incubated for 24 hrs in presence of 0.1 to 1 uM CRBN ligand pomalidomide by Western blot analysis
[18] = Acute toxicity in Balb/c mouse xenografted with SW-620 cells assessed as lethality at 5 to 10 mg/kg, ip qd administered for 5 days in presence of TMZ; format: organism-based; details: in vivo, 120 h, dose 5-10 mg/kg, time 5 day
In short: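 In male BALB/c nude mice (5–6 weeks), s.c. SW620 xenografts (6×10^6 cells, right armpit) were grown to about 150 mm³, then randomised, 6 per group. The agent was given once daily for 5 days, orally or i.p., in 5% DMSO/20% PEG400/10% Cremophor EL/65% saline. TMZ 50 mg/kg was given orally once daily for 5 days from day 0, 45 min after the agent. Body weight was measured 2–3 times weekly.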

SMILES: O=C(CCCCCCCCCCC(=O)N1CCN(C(=O)c2cc(Cc3n[nH]c(=O)c4ccccc34)ccc2F)CC1)NCCNc1cccc2c1C(=O)N(C1CCC(=O)NC1=O)C2=O (stereo not drawn)
- Activity [1]: Active
- Activity [2]: > 99%
- Activity [3]: inactive
- concentration at 1 h [4]: 1.83 µM
- Cmax [5]: 1.84 µg/mL
- Activity [6]: inactive
- Activity [7]: inactive
- Activity [8]: Non-Toxic
- Activity [9]: > 99%
- DC50 [10]: 1.08 nM
- half-life [11]: 3.08 h
- Activity [12]: Active
- Activity [13]: 15%
- Activity [14]: Dose-dependent effect
- Activity [15]: 9%
- concentration at 24 h [16]: > 0.01 µM
- Activity [17]: inactive
- Activity [18]: Non-Toxic
